Measured values from ChEMBL document CHEMBL1649494, “Hypersusceptibility to azole antifungals in a clinical isolate of Candida glabrata with reduced aerobic growth” (2009).
Converted amounts (≈) assume the structure as drawn.

Legend:
Type in all cases: functional
Nakaseomyces glabratus [1] = assay: Antifungal activity against Candida glabrata isolate 21231 at 10 ug after 48 hrs by disk diffusion method; conditions: isolate 21231, 48 h, read-out: DIZ
Nakaseomyces glabratus [2] = assay: Antifungal activity against Candida glabrata isolate 22852 at 10 ug after 48 hrs by disk diffusion method; conditions: isolate 22852, 48 h, read-out: DIZ
Nakaseomyces glabratus [3] = assay: Antifungal activity against Candida glabrata isolate 22853 at 10 ug after 48 hrs by disk diffusion method; conditions: isolate 22853, 48 h, read-out: DIZ
Nakaseomyces glabratus [4] = assay: Antifungal activity against Candida glabrata isolate 21231 by Etest method
In short: (§1)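 MIC by Etest strips on Casitone agar plates (pH 7.2, chloramphenicol-supplemented), run per manufacturer's recommendations; isolates maintained on YEPD agar by regular passage.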

Nakaseomyces glabratus [5] = assay: Antifungal activity against Candida glabrata isolate 22852 by Etest method; in short: as §1
Nakaseomyces glabratus [6] = assay: Antifungal activity against Candida glabrata isolate 22853 by Etest method; in short: as §1
Nakaseomyces glabratus [7] = assay: Antifungal activity against Candida glabrata isolate 21231 at 15 ug after 48 hrs by disk diffusion method; conditions: isolate 21231, 48 h, read-out: DIZ
Nakaseomyces glabratus [8] = assay: Antifungal activity against Candida glabrata isolate 22852 at 15 ug after 48 hrs by disk diffusion method; conditions: isolate 22852, 48 h, read-out: DIZ
Nakaseomyces glabratus [9] = assay: Antifungal activity against Candida glabrata isolate 22853 at 15 ug after 48 hrs by disk diffusion method; conditions: isolate 22853, 48 h, read-out: DIZ

Row | Structure (SMILES) | zone of inhibition at 10 µg/disc (Nakaseomyces glabratus [1]) [mm] | zone of inhibition at 10 µg/disc (Nakaseomyces glabratus [2]) [mm] | zone of inhibition at 10 µg/disc (Nakaseomyces glabratus [3]) [mm] | MIC (Nakaseomyces glabratus [4]) [µg/mL] | MIC (Nakaseomyces glabratus [5]) [µg/mL] | MIC (Nakaseomyces glabratus [6]) [µg/mL] | zone of inhibition at 15 µg/disc (Nakaseomyces glabratus [7]) [mm] | zone of inhibition at 15 µg/disc (Nakaseomyces glabratus [8]) [mm] | zone of inhibition at 15 µg/disc (Nakaseomyces glabratus [9]) [mm]
1 | C[C@@H]1[C@H](O)[C@@H](C)/C=C/C=C/C=C/C=C/C=C/C=C/C=C/[C@H](O[C@@H]2O[C@H](C)[C@@H](O)[C@H](N)[C@@H]2O)C[C@@H]2O[C@](O)(C[C@@H](O)C[C@@H](O)[C@H](O)CC[C@@H](O)C[C@@H](O)CC(=O)O[C@H]1C)C[C@H](O)[C@H]2C(=O)O [AMPHOTERICIN B] | 27 | 40 | 31 | 0.047 (≈ 0.0509 µM) | 0.032 (≈ 0.0346 µM) | 0.047 (≈ 0.0509 µM) |  |  | 
2 | Clc1ccccc1C(c1ccccc1)(c1ccccc1)n1ccnc1 [CLOTRIMAZOLE] | 25 | 50 | 12 |  |  |  |  |  | 
3 | Clc1ccc(COC(Cn2ccnc2)c2ccc(Cl)cc2Cl)cc1 (configuration not stated) [ECONAZOLE] | 25 | 50 | 13 |  |  |  |  |  | 
4 | OC(Cn1cncn1)(Cn1cncn1)c1ccc(F)cc1F [FLUCONAZOLE] |  |  |  | 6 (≈ 19.6 µM) | 0.94 (≈ 3.07 µM) | > 256 | 21 | 50 | 0
5 | CC(=O)N1CCN(c2ccc(OCC3COC(Cn4ccnc4)(c4ccc(Cl)cc4Cl)O3)cc2)CC1 (configuration not stated) [KETOCONAZOLE] | 33 | 50 | 16 |  |  |  |  |  | 
6 | Clc1ccc(COC(Cn2ccnc2)c2ccc(Cl)cc2Cl)c(Cl)c1 (configuration not stated) [MICONAZOLE] | 21 | 35 | 0 |  |  |  |  |  | 
7 | C[C@@H](c1ncncc1F)[C@](O)(Cn1cncn1)c1ccc(F)cc1F [VORICONAZOLE] |  |  |  | 0.047 (≈ 0.135 µM) | 0.003 (≈ 0.00859 µM) | 4 (≈ 11.5 µM) |  |  | 
